Structures can show the parent of a compound that is named as a salt. Bounds are passed on as bounds.

Assay [1] concerns intraerythrocytic P. falciparum parasites. Briefly: Flow cytometric analysis of nuclear content and parasitemia. Type of assay: cell-based, Plasmodium falciparum. The note with it: 1 × IC90, continuous treatment for 96 h. The procedure, abridged:
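Intraerythrocytic parasites (2% parasitemia, 2% hematocrit) treated in duplicate, with untreated (DMSO) controls. Samples taken at 24, 48, 72 and 96 h. Nuclear content (1 N rings/early trophozoites, 2 N trophozoites, >2 N schizonts) and parasitemia measured from SYBR Green I fluorescence by flow cytometry in the FITC channel (488 nm excitation; 502 nm long-pass and 530 nm band-pass emission).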
In general terms: In flow cytometry, cells or beads pass a laser one at a time.

Assay [2] has as its system HepG2 cells. As to conditions: HepG2 vs P. falciparum; cited from earlier work.
The subject of assay [3] is intraerythrocytic P. falciparum 3D7. The note with it: cited from earlier work.
The test system of assay [4] is late (>90% stage IV/V) gametocytes of P. falciparum (NF54-Mal8p1.16-GFP-Luc). Briefly: Gametocytocidal luciferase reporter assay, late gametocytes. Type of assay: cell-based, Plasmodium falciparum. The note with it: 5 µM, 48 h, inhibition of luciferase readout. The procedure, abridged: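 Gametocytes induced from synchronized asexual cultures in the NF54-Mal8p1.16-GFP-Luc line: glucose-free medium under hypoxia, with daily changes, and 50 mM N-acetyl glucosamine on days 1–4 to remove asexual forms. Assays set up on day 10 in triplicate at 2% gametocytemia and 2% hematocrit, 48 h, 37 °C, hypoxic. Luciferin added to lysates at room temperature and luminescence read with 10 s integration; % inhibition derived.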
Background: In a reporter assay the amount or activity of a reporter protein is the signal.

The test system of the next assay is Plasmodium yoelii. As to conditions: murine model of Plasmodium yoelii; ref unpublished observations; cited from earlier work.
Assay [5] concerns HepG2 cells. Nature of the assay: Cytotoxicity against HepG2 cells, lactate dehydrogenase. Type of assay: cell-based, human. As to conditions: GI50 mammalian cell (HepG2)/IC50 P. falciparum (3D7).
Another assay deals with β-hematin formation. Nature of the assay: NP-40 mediated β-hematin formation assay. The assay is classed as biochemical.

`O=C(NCCCNCCCCCNCCCNC(=O)NCC(c1ccccc1)c1ccccc1)NCC(c1ccccc1)c1ccccc1` [Compound 15, 1,13-Bis-{3-[1-(2′,2′-diphenylethyl)urea]}-4,10-diazat-ridecane dihydrochloride]: the “Time to complete cessation of parasite proliferation” value in assay [1] is recorded as no more than 24 h.

As for `O=C(NCCCNCCCCCCCNCCCNC(=O)NC(c1ccccc1)c1ccccc1)NC(c1ccccc1)c1ccccc1` [Compound 29], the “Selectivity (SI) compared to HepG2 cells (previously reported analogues)” value in the assay on HepG2 cells [2] is listed as greater than 1000.

For the compound `CCNC(=O)NCCCNCCCCCCNCCCNC(=O)NCC` [Compound 54], the “P. falciparum IC50 (previously reported analogues)” value in assay [3] is “inactive”.

Regarding `S=C(NCCCNCCCCCNCCCNC(=S)NCCC(c1ccccc1)c1ccccc1)NCCC(c1ccccc1)c1ccccc1` [Compound 11, 1,13-Bis-{3-[1-(3′,3′-diphenylpropyl)thiourea]}-4,10-diazatridecane dihydrochloride], the “Gametocytocidal activity, late-stage gametocytes” value in assay [4] is listed as “fully inhibitory”.

On to `S=C(NCCCNCCCCCCNCCCNC(=S)NCc1ccccc1)NCc1ccccc1` [Compound 28], for which the “Selectivity (SI) compared to HepG2 cells (previously reported analogues)” value in the assay on HepG2 cells [2] was greater than 1000.

`C(CCCNCCCNCC1CCCCCC1)CCCNCCCNCC1CCCCCC1` [Compound 5]: the “Reduction of parasitemia and extension of life span” value in the assay with Plasmodium yoelii is “as effective as pyrimethamine at reducing parasitemia and extending life span”.

As to `S=C(NCCCNCCCCCNCCCNC(=S)NCC(c1ccccc1)c1ccccc1)NCC(c1ccccc1)c1ccccc1` [Compound 10, 1,13-Bis-{3-[1-(2′,2′-diphenylethyl)thiourea]}-4,10-diazatridecane dihydrochloride], the “Selectivity index (SI)” value in the assay on HepG2 cells [5] is reported as greater than 1000.

Turning to `CCCNC(=O)NCCCNCCCCCCNCCCNC(=O)NCCC` [Compound 53], the “P. falciparum IC50 (previously reported analogues)” value in assay [3] was “inactive”.

Consider `O=C(NCCCNCCCCCNCCCNC(=O)NCCC(c1ccccc1)c1ccccc1)NCCC(c1ccccc1)c1ccccc1` [Compound 16, 1,13-Bis-{3-[1-(3′,3′-diphenylpropyl)urea]}-4,10-diazatridecane dihydrochloride], for which, in assay [1], the “Time to complete cessation of parasite proliferation” value is given as no more than 24 h. In addition, in the assay with β-hematin formation (read-out: β-hematin formation inhibition IC50, NP-40 mediated, n = 3), the 50% inhibitory concentration (IC50) (in general, the concentration that inhibits the measured activity by half) was greater than 400 µM.

Take `O=C(NCCCNCCCCCNCCCNC(=O)NCc1ccccc1)NCc1ccccc1` [Compound 13, 1,13-Bis-{3-[1-(benzyl)urea]}-4,10-diazatridecane dihydrochloride]: the “β-hematin formation inhibition, concentration without activity” value with β-hematin formation (no activity even at 1 mM) is on record as greater than 1 mM.

`S=C(NCCCNCCCCCNCCCNC(=S)NC(c1ccccc1)c1ccccc1)NC(c1ccccc1)c1ccccc1` [Compound 9, 1,13-Bis-{3-[1-(1’,1’-diphenylmethyl)thiourea]}-4,10-diazatridecane dihydrochloride]: the “Gametocytocidal activity, late-stage gametocytes” value in assay [4] is on record as “fully inhibitory”.

The values are drawn from paper PMC4517987 (Bioorganic & medicinal chemistry, 2015).
